High-throughput results (PubChem)
Shown are actives, neighbours in structure and some others; about 2.4% of the full set was active somewhere.
MC4R ag barr: human MC4R agonism via beta-arrestin | U2OS MC4R beta-arrestin complementation, luminescence; percent of melanotan II response, DMSO zero | hit rate 0.98% among 360,000 | activation, % at 8.9 µM | P32245 | AID 540308;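 active = activation above a per-plate cutoff, the mean activation of sample wells on that plate plus 3 SD, cut at about 8% in these data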
aDG glyco act: alpha-DG glycosylation activation; Pro5-aDG cells, alpha-DG glycosylation AlphaScreen (IIH6); 0% Pro5, 100% B10-LARGE cell signal; hit rate 0.22% among 360,000; activation, % at 10 µM;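 active = activation of at least 8% versus controls, or a plate z-score of at least 8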;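 note: Pro5 are CHO cells carrying HIG-tagged alpha-DG that lacks glycosylation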
TbMetRS inhib: blocks T. brucei methionyl-tRNA synthetase activity; purified T. brucei MetRS, ATP depletion, Kinase-Glo luminescence; inhibition, % at 11.9 µM; AID 624268; hit rate 0.4% among 360,000;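 active = inhibition above a per-plate cutoff of the control wells' mean inhibition plus 3 SD, cut at about 5.5% in these data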;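 note: 0% = DMSO wells median and 100% = median of wells with control inhibitor compound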
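Material: T. brucei methionyl-tRNA synthetase, purified; reagent: substrates ATP, L-methionine and bulk Escherichia coli tRNA; dosing: 11.9 µM single point; timing: 15 min plus 2 h at 25 °C; detection: luminescence of leftover ATP; evaluation: % inhibition; control set: DMSO-only wells as low control; replicates: singlicate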
TAG inh: reduces triacylglycerol accumulation in H9c2 cells; Nile Red lipid (TAG) fluorescence; cells loaded with 200 µM oleic acid; inhibition, % at 12.5 µM; hit rate 0.66% among 230,000;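 active = pattern-corrected inhibition of lipid staining of at least 50% with the nuclear-stain viability signal not falling by more than 50%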;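 note: 0% = DMSO wells and 100% = triacsin C control wells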
NTR1 ag: NTR1 (human) agonism; hit rate 0.17% among 330,000; activation, % at 20 µM; P30989; AID 493036; NTR1-U2OS beta-arrestin-GFP spot imaging, agonist mode;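 active = activation at or above 40% of the spot to cytoplasm intensity ratio, with at least 20 cells analyzed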;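 note: 0% = DMSO without peptide and 100% = 100 nM NTR1 peptide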
Target sequence (P30989 whole entry, looked up): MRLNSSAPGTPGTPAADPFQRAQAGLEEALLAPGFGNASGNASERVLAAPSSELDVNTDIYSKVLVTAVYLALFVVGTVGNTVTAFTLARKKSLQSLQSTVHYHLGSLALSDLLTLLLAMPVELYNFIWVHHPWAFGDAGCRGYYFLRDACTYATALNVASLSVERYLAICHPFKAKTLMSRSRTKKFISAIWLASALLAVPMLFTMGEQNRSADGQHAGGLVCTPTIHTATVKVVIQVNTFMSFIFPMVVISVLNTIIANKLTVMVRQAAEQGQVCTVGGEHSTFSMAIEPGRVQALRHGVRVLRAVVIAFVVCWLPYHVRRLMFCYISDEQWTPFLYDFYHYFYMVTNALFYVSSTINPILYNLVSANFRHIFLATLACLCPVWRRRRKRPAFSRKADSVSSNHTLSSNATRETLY
MC4R antag cAMP: blocks human MC4R cAMP signaling; MC4R-expressing cells, MTII-stimulated cAMP, LANCE TR-FRET; P32245; hit rate 0.48% among 360,000; inhibition, % at 6.5 µM;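 active = inhibition above its plate's cutoff, the mean of tested wells on that plate plus 3 SD, cut at about 29% in these data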;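 note: 0% = Melanotan II alone and 100% = Melanotan II plus saturating MCL0020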
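System – human MC4R-expressing U2OS cells · Also added – Melanotan II · Dosing – one concentration, 6.5 µM nominal · Timing – 30-min compound, 1-h challenge, 1-h detection, room temperature · Measured by – Eu-cAMP/anti-cAMP TR-FRET, emission 671 nm · Replicates – singlicate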
Starred values were filed as active, the others as inactive.

How did CCOc1ccc(Cn2nnc(C(=O)Nc3cc(C)cc(C)c3)c2N)cc1 do in these assays?
MC4R ag barr: 9.4*; aDG glyco act: 0.0; TbMetRS inhib: -1.8; NTR1 ag: 5.0; MC4R antag cAMP: -9.3

Results for COc1ccc(C)c2sc(N(CCN(C)C)C(=O)/C=C/c3cccs3)nc12 ?
MC4R ag barr: 28.9*; aDG glyco act: 0.2; TbMetRS inhib: -0.3; NTR1 ag: 26.0; MC4R antag cAMP: -2.1

Results for CC(C)(C)NC(=O)C1c2ccccc2OCC(=O)N1Cc1ccc2c(c1)OCO2 (centres undefined) ?
aDG glyco act: -0.1; TbMetRS inhib: -0.5

Results for O=C(CSc1ccc(-c2ccc(F)cc2)nn1)NCc1ccco1 ?
MC4R ag barr: -1.6; aDG glyco act: 0.4; TbMetRS inhib: 0.0; TAG inh: 26.3; NTR1 ag: -1.5; MC4R antag cAMP: 4.4

How did CCOC(=O)Nc1nc(-c2ccccc2)c(C(=O)c2ccc(Cl)cc2)s1 do in these assays?
MC4R ag barr: -1.9; aDG glyco act: -0.3; TbMetRS inhib: -0.5; TAG inh: 59.2*; NTR1 ag: 9.1; MC4R antag cAMP: -30.7

Results for Cn1nnnc1N=N/C(=N/Nc1ccccc1)c1ccccc1 ?
MC4R ag barr: -3.7; aDG glyco act: -0.7; TbMetRS inhib: -0.6; TAG inh: 71.5*; NTR1 ag: 4.0; MC4R antag cAMP: -9.3

What do the screens show for `CCOc1cccc2sc(N(CCCN(C)C)C(=O)c3ccc(S(=O)(=O)N(CC)Cc4ccccc4)cc3)nc12`?
MC4R ag barr: 3.0; aDG glyco act: 2.3; TbMetRS inhib: -0.4; TAG inh: 8.1; NTR1 ag: 52.2*; MC4R antag cAMP: 6.0

How did S=C(Nc1ccc(Nc2ccccc2)cc1)Nc1ccccn1 do in these assays?
MC4R ag barr: -3.6; aDG glyco act: 9.4*; TbMetRS inhib: 0.1; TAG inh: -53.2; NTR1 ag: 9.9; MC4R antag cAMP: -3.1

Results for O=C(CSc1ccc(Cl)cc1)Nc1cc(-c2nc3ncccc3o2)ccc1Cl ?
NTR1 ag: 13.9

Results for C(=C\c1ccccc1)/CN1CCN(C(c2cc3ccccc3o2)c2nnnn2C2CCCCC2)CC1 (centres undefined) ?
aDG glyco act: 0.4; TbMetRS inhib: -1.4

What do the screens show for `Cc1cc(NC(=O)CSc2nc3sc4c(c3c(=O)n2C)CCCC4)no1`?
MC4R ag barr: 0.9; aDG glyco act: -0.7; TbMetRS inhib: -0.5; NTR1 ag: -1.1; MC4R antag cAMP: 10.8

Results for CN(c1ccccc1)S(=O)(=O)c1cccc(NC(=O)CN2CCCc3ccccc32)c1 ?
MC4R ag barr: -1.1; aDG glyco act: 0.3; TbMetRS inhib: -0.4; TAG inh: -6.7; NTR1 ag: 2.1; MC4R antag cAMP: 2.0

Results for FC(F)(F)c1ccc(-c2cccc3c2C2CC3CCN2Cc2ccc3c(c2)OCO3)cc1 (centres undefined) ?
aDG glyco act: 0.1; TbMetRS inhib: -0.8

How did CCOC(=O)c1nc(C)nc(Sc2n[nH]c(-c3ccc(C(C)(C)C)cc3)n2)c1C do in these assays?
MC4R ag barr: 9.3*; aDG glyco act: -0.1; TbMetRS inhib: -0.5; TAG inh: -5.9; NTR1 ag: 0.1; MC4R antag cAMP: -1.4

Results for CCOC(=O)[C@]12CCCC=C1N(CCc1ccc(OC)c(OC)c1)C(=O)[C@H](CC(=O)NCCc1ccccc1OC)C2 ?
aDG glyco act: -0.3; TbMetRS inhib: -0.6

Results for CCCCCc1cc(=O)oc2c(C(CCN3CCCC(C)C3)c3ccc(OC)cc3)c(OC)cc(OC)c12 (centres undefined) ?
MC4R ag barr: 6.1; aDG glyco act: 1.2; TbMetRS inhib: -0.4; TAG inh: 95.9*; NTR1 ag: 33.8; MC4R antag cAMP: 20.0

Results for COc1ccc(-c2cc3c(=O)n(CC(=O)NCc4ccc(C)cc4)ncn3n2)cc1 ?
MC4R ag barr: 9.1*; aDG glyco act: -0.2; TbMetRS inhib: -1.4; TAG inh: -15.2; NTR1 ag: -2.3; MC4R antag cAMP: 6.4

Results for COc1cccc(C(C(=O)NC2CCCC2)N2CCN(c3ncccc3C#N)CC2)c1OC (centres undefined) ?
aDG glyco act: 0.5; TbMetRS inhib: -0.4

Results for C/C=C(\C)C(=O)OC1[C@H](OC(C)=O)C2(CO)C(CC1(C)C)C1=CCC3C4(C)CCC(O[C@@H]5O[C@H](C(=O)O)[C@@H](O[C@@H]6O[C@H](CO)[C@@H](O)[C@H](O)[C@H]6O)[C@H](O)[C@H]5O[C@H]5O[C@H](CO)[C@@H](O)[C@H](O)[C@H]5O)[C@](C)(CO)C4CCC3(C)[C@]1(C)C[C@H]2O (some centres undefined) ?
MC4R ag barr: -3.8; aDG glyco act: -0.4; TbMetRS inhib: -1.1; MC4R antag cAMP: 94.8*

How did COc1cc(/C=C(/C(=O)c2cccs2)c2nc3ccccc3[nH]2)ccc1O do in these assays?
MC4R ag barr: -4.0; aDG glyco act: -0.1; TbMetRS inhib: 1.3; TAG inh: -21.3; NTR1 ag: 20.1; MC4R antag cAMP: 11.1

Results for C[C@H]1Cn2cnc(C(=O)Nc3cccc(Cl)c3)c2C(=O)N1 ?
MC4R ag barr: 1.2; aDG glyco act: -0.4; TbMetRS inhib: 0.9; TAG inh: 14.8; MC4R antag cAMP: 14.9

Results for CC(=O)Nc1cc(-c2cccc(C(=O)N(C)C)c2)cn2c(-c3ccc(F)cc3)cnc12 ?
MC4R ag barr: 9.0*; aDG glyco act: 0.4; TbMetRS inhib: -0.1; TAG inh: 11.3; MC4R antag cAMP: 9.8

What do the screens show for `CN1Cc2c(N3CCOCC3)nc3sc(C(=O)c4ccc(Br)cc4)c(N)c3c2CC1(C)C`?
MC4R ag barr: 7.1; aDG glyco act: -0.6; TbMetRS inhib: -0.4; TAG inh: 68.2*; NTR1 ag: 8.0; MC4R antag cAMP: 10.3

Results for CCN(CC)C(=O)c1cccc(-c2csc(C(O)c3ccc(F)c(F)c3)n2)c1 (centres undefined) ?
MC4R ag barr: -1.8; aDG glyco act: 0.8; TbMetRS inhib: -0.1; TAG inh: -55.1; MC4R antag cAMP: 12.9

How did O=C(Nc1cc(C(F)(F)F)ccc1Cl)C1CCN(c2nnc(-n3cccc3)s2)CC1 do in these assays?
MC4R ag barr: 8.6*; aDG glyco act: 0.5; TbMetRS inhib: -0.8; MC4R antag cAMP: 2.1

What do the screens show for `Brc1ccc(/C=N/Nc2nc3ccccc3o2)cc1`?
MC4R ag barr: 0.4; aDG glyco act: -0.1; TbMetRS inhib: -0.3; NTR1 ag: 0.1; MC4R antag cAMP: -7.6

How did O=C(CSc1c(F)c(F)cc(F)c1F)Nc1ccc(C2SCCS2)cc1 do in these assays?
MC4R ag barr: 8.5*; aDG glyco act: 0.1; TbMetRS inhib: -0.5; TAG inh: -13.3; NTR1 ag: 1.7; MC4R antag cAMP: 6.2

Results for Cc1cc(C)c2c(=N)c3ccccc3n(CCCCCCCCn3c4ccccc4c(=N)c4c(C)cc(C)nc43)c2n1 ?
MC4R ag barr: -3.1; aDG glyco act: -0.5; TbMetRS inhib: -0.3; TAG inh: 53.1*; MC4R antag cAMP: -8.3

What do the screens show for `COC(=O)C1=C(C)N(Cc2ccccc2)C(=NCCc2c[nH]c3ccccc23)N[C@H]1c1ccccc1`?
MC4R ag barr: 0.4; aDG glyco act: -0.1; TbMetRS inhib: 0.4; TAG inh: 18.8; NTR1 ag: 1.1; MC4R antag cAMP: 6.1

How did Cc1cccc(CNC(=O)c2ccc3c(c2)N(C)CCS3)c1 do in these assays?
MC4R ag barr: 0.8; aDG glyco act: 0.0; TbMetRS inhib: 0.7; TAG inh: 2.0; NTR1 ag: -1.4; MC4R antag cAMP: 19.1
